A selection: hits, their analogues and other compounds. The true share with any hit is near 2%.
dFosB act-1: mouse delta FosB homodimer activation; purified delta FosB, TAMRA-CDK5 oligo fluorescence polarization; percent of positive-control signal above neutral wells; activation, % at 25 µM; 340,000 tested, 0.99% active; AID 493131;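 active = mean activation above about 17%, with every replicate also reaching it, limit read from the data, passing the limit was not always enough; inconclusive = only one of the two conditions met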
CAL PDZ FP-1: blocks peptide binding to human CAL PDZ domain; purified CAL PDZ, TMR-peptide fluorescence polarization, 1 h; Q9HD26; inhibition, % at 20 µM; AID 504414; 330,000 tested, 0.02% active;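 active = highest replicate inhibition of at least 40%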
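Control set: unlabelled peptide and DMSO controls / Material: purified CerCALP PDZ construct / Timing: 1 h incubation at room temperature before polarization reading / Doses: 20 µM, one dose / Detection: fluorescence polarization (mP)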
CAL PDZ FP-2: blocks peptide binding to the human CAL PDZ domain; Q9HD26; purified CAL PDZ, TMR-peptide fluorescence polarization, 1 h; inhibition, % at 24.9 µM; 300,000 tested, 0.92% active; AID 602252;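 active = mean inhibition of at least 30% with at least half of replicates also reaching 30%; inconclusive = no clear call, values can overlap the other calls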
PKA-R2B activ: activates the human PKA-R2B holoenzyme complex. P22694+P31323. PKA-R2B holoenzyme dissociation, Cy5-IP20 fluorescence polarization; R2B truncated from residue 108, S112A mutant; 0% DMSO only, 100% 113 µM cGMP. activation, % at 11.4 µM. 340,000 tested, 0.079% active;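 active = activation above a cutoff set at the mean over all compounds plus 3 SD, cut at about 18% in these data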;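 also: higher means more holoenzyme dissociation and a rise in polarization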
Target sequence (P31323 whole entry, looked up, other chains not shown, the tested form may be a part): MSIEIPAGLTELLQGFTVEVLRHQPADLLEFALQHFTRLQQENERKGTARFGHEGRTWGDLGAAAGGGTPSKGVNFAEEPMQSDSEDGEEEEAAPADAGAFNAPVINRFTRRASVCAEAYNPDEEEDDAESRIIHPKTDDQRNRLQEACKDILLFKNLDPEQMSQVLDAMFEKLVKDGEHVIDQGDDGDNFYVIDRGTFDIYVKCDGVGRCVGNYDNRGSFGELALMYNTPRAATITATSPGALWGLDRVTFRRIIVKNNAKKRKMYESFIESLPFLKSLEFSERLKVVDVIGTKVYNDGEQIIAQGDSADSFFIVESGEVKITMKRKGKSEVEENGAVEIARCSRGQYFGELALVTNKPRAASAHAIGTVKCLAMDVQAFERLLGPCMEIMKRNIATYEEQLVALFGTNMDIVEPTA
NTR1 ag: activates human neurotensin receptor 1. P30989. 330,000 tested, 0.17% active. NTR1-U2OS beta-arrestin-GFP spot imaging, agonist mode. activation, % at 20 µM;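 active = activation at or above 40% of the spot to cytoplasm intensity ratio, with at least 20 cells analyzed; inconclusive = wells under 20 cells, flagged as cytotoxic or low count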
PKA-R1A act: activators of PKA-R1A complex; P00514+P68181; PKA-R1A dissociation, Cy5-IP20 fluorescence polarization; scaled: DMSO 0%, 113 µM cGMP 100%; activation, % at 11.4 µM; 340,000 tested, 0.083% active; AID 504707;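 active = percent activation above the mean of all tested compounds plus 3 SD, cut at about 19% in these data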;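 also: higher means more PKAc released from R1A so a rise in polarization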
dFosB act-2: delta FosB (mouse) homodimer activation. shares compounds with dFosB act-1. purified delta FosB, TAMRA-CDK5 oligo fluorescence polarization; normalised: neutral wells 0, positive control 100. activation, % at 24.9 µM. 2,400 tested, under 10 active;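 active = highest replicate activation at or above 34% and every replicate reaching that threshold; inconclusive = meets only one of the two criteria; inactive = meets neither criterion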;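 also: higher polarization means more probe DNA bound by delta FosB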
Hits are given with their value; n = inactive; u = inconclusive; x = not tested or not shown.

SMILES	dFosB act-1	CAL PDZ FP-1	CAL PDZ FP-2	PKA-R2B activ	NTR1 ag	PKA-R1A act	dFosB act-2
CS(=O)(=O)c1ccc2nc(NC(=O)c3cccc(NS(=O)(=O)c4ccc(F)c(F)c4)c3)sc2c1	29.0	n	n	n	n	n	n
O=C(CSc1ccc(-c2nc3ccccc3[nH]2)cn1)Nc1ccc2c(c1)OCCO2	40	n	n	n	n	n	n
COc1ccc(C2CN=NC23CCc2ccccc2C3=O)cc1 (centres undefined)	n	n	n	n	n	n	x
O=C(CSc1nnnn1-c1ccccc1)NCCCN1CCCC1=O	n	n	n	n	n	n	x
COc1ccc(/C=C2/SC(=O)N(CC(=O)NCCC(C)C)C2=O)cc1OC	17.0	n	n	n	n	n	n
COc1c(/C=N/Nc2nc(N3CCCCC3)nc(N3CCCCC3)n2)cccc1[N+](=O)[O-]	n	n	n	n	n	n	x
O=C(CCc1nc2ccccc2c(=O)[nH]1)Nc1ccc(Cl)c(Cl)c1	n	n	n	n	n	n	x
O=C(Cc1ccccc1)NNC(=O)c1ccc(NC(=O)c2ccccc2)cc1	n	n	n	n	n	n	x
O=C(Cc1ccccc1)NCC(=O)N1CCc2ccccc2C1	n	n	n	n	n	n	x
CCc1ccc(NC(=O)C(NS(=O)(=O)c2ccc3c(c2)CCN3C(C)=O)C(C)C)cc1 (centres undefined)	37	n	x	n	n	n	n
COc1cc2c(cc1OC)C(COc1ccc(C(C)C)cc1)NCC2 (centres undefined)	n	n	n	n	n	n	x
COc1cc(C(=O)N/C(=C/c2ccc(F)cc2)C(=O)NC(C(=O)O)c2ccccc2)cc(OC)c1OC (centres undefined)	n	n	n	n	n	n	x
O=CN1CCN(C=O)C(O)C1O (centres undefined)	n	n	x	n	x	n	x
CC(=O)c1ccc(NS(=O)(=O)c2ccc(N/C=C/C(=O)c3ccc(F)cc3)cc2)cc1	43.6	n	n	n	n	n	n
COc1ccc(-c2nnc(SCC(=O)c3cc(C)n(Cc4cccs4)c3C)o2)cc1	43	n	n	n	n	n	n
Cc1c(-c2nc(N)nc(Nc3ccc(F)cc3)n2)oc2ccccc12	71	x	n	n	n	n	n
COc1ccc(-c2cc(=O)oc3c(C)c(OC(C)C(=O)Nc4ccc(CN5CCOCC5)cc4)ccc23)cc1 (centres undefined)	43	n	x	n	n	n	n
COc1ccc(NC(=O)Nc2cccc3c2O[C@H](CN(C)C(=O)Nc2ccc(OC)cc2)[C@@H](C)CN([C@H](C)CO)C3=O)cc1	n	n	n	n	n	n	x
CC(C)CN(C(=O)COC(=O)C(C)N1C(=O)c2ccccc2C1=O)c1c(N)n(Cc2ccccc2)c(=O)[nH]c1=O (centres undefined)	37	n	n	n	n	n	n
Cc1ccccc1NC(=O)C1CCN(c2cc(-c3ccccc3)nc3ncnn23)CC1	24	n	n	n	n	n	n
Nc1nonc1-n1nnc(C(=O)N/N=C/c2ccc(Br)cc2)c1-c1ccc2c(c1)OCO2	21	n	n	n	n	n	n
CCOC(=O)C1CCN(C(=O)C2CCN(C(=O)c3ccc([N+](=O)[O-])cc3)CC2)CC1	n	n	n	n	n	n	x
Cc1ccc(C(=O)N2CCCCC2C(=O)O)cc1S(=O)(=O)N1CCCCC1 (centres undefined)	n	n	x	n	n	n	x
CCC(C)C(=O)C(=O)N1CCC(n2nccc2NC(=O)CCOc2ccccc2)CC1 (centres undefined)	x	x	x	n	x	n	x
O=C(Nc1cccnc1Cl)c1cc(-c2cccc(O)c2)on1	55	n	n	n	n	n	n
COc1ccc(-c2cc(-c3cccs3)c(C#N)c(SCC(=O)NCc3ccccc3OC)n2)cc1	23	n	n	n	n	n	n
Cc1nc(C(=O)NNC(=O)c2ccc(C(F)(F)F)cc2)cs1	x	x	x	x	n	x	x
COc1ccc(CNC(=O)C2CCCN(S(=O)(=O)c3cccc4nsnc34)C2)cc1 (centres undefined)	n	n	n	n	n	n	x
O=C(Cc1cccc2ccccc12)N/N=C/c1ccc(OC(=O)/C=C/c2ccco2)cc1	18.4	n	x	n	n	n	n
